# What was measured:
# [1] = species on record: Cavia porcellus; test: In vitro molar concentration required to block [Ca2+] -induced contraction of K+-depolarized taenia cecum of guinea pigs; format: functional; conditions: Caecum
# In short: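 Guinea pig taenia cecum washed with Ca2+-free high-K+ Krebs solution after equilibration. Compound applied 5 min before CaCl2 (3 × 10^-4 M). Contraction recorded isotonically.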
# [2] = test system: Rattus norvegicus; test: Hypotensive effect in Spontaneously hypertensive rats as maximum decrease in systolic blood pressure at 100 mg/kg, po dose; format: functional, Artery
# In short: (§1)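 Male SHR, 300-400 g, conscious, 6-13 animals. Oral dosing as a 0.5% methylcellulose suspension. Systolic pressure by tail-cuff plethysmography at 0, 1, 3, 6, 9 and 24 h after dosing; heart rate from pulse over 4 s. Value is maximum SBP fall, mean ± SEM of six animals; Dunnett's test.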
# [3] = species on record: Mus musculus; test: Effect on acute thrombic death induced by collagen in mice; format: functional; conditions: read-out: ID50 (the source's name)
# In short: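 Male ddY mice (20-30 g) given compound orally as 0.5% tragacanth suspension 3 h before rapid tail-vein injection (2 s) of collagen (type III, 3 mg/mL in acetic acid/Tris pH 7.4), about 30 mg/kg, set so […] within 3 min. Survival scored; % inhibition = (St - Sc)/(100 - Sc); ID50 in mg/kg po; n=8 treated, 12 control.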
# [4] = test system: Rattus norvegicus; test: Hypotensive effect in Spontaneously hypertensive rats as maximum decrease in systolic blood pressure at 30 mg/kg, po dose; format: functional, Artery; in short: as §1
# [5] = species on record: Oryctolagus cuniculus; test: Electrophysiological effect in isolated rabbit hearts as molar concentration that prolongs the His bundle ventricular (H-V) conduction time by 10%; format: functional, Cardiac ventricle
# [6] = species on record: Oryctolagus cuniculus; test: Electrophysiological effect in isolated rabbit hearts as molar concentration that prolongs the atrio-His bundle (A-H) conduction time by 30%; format: functional
# [7] = Ratio between EC10 and EC30 in isolated rabbit hearts in His bundle ventricular intervals; format: functional
# [8] = test system: Rattus norvegicus; test: Hypotensive effect in Spontaneously hypertensive rats as maximum decrease in systolic blood pressure at 10 mg/kg, po dose; format: functional, Artery; in short: as §1
IC50 [1] [µM],Structure (SMILES),other results
2,CNCCCCOc1ccc(OC)cc1C1Sc2ccccc2N1C(C)=O (configuration not stated),
2.6,COc1ccc(OCCCCN2CCN(CCc3cc(OC)c(OC)c(OC)c3)CC2)c(C2Sc3ccccc3N2C=O)c1 (configuration not stated),
11,COc1ccc(OCCCN2CCC(C(=O)c3ccccc3)CC2)c(C2Sc3ccccc3N2C(C)=O)c1 (configuration not stated),
4.4,CC(=O)N1c2ccccc2SC1c1ccc(OCCCN(C)C2CCCCC2)cc1 (configuration not stated),
1.3,COc1ccc(OCCCCCN(C)CCc2ccc(OC)c(OC)c2)c(C2Sc3ccccc3N2C(C)=O)c1 (configuration not stated),
5.5,CC(=O)N1c2ccccc2SC1c1ccc(OCCCN(C)C)cc1 (configuration not stated),
1.6,COc1ccc(OCCCN(C)C)c(C2Sc3ccccc3N2C(C)=O)c1 (configuration not stated),
8.8,COc1cccc(C2Sc3ccccc3N2C(C)=O)c1OCCCCN(C)C1CCCCC1 (configuration not stated),
13,COc1cccc(C2Sc3ccccc3N2C(C)=O)c1OCCCN(C)C (configuration not stated),
4.2,COc1ccc(OCCCCCCN(C)C2CCCCC2)c(C2Sc3ccccc3N2C(C)=O)c1 (configuration not stated),
0.66,COc1ccc(OCCCCN(C)CCc2ccc(OC)c(OC)c2)c(C2Sc3ccccc3N2C(C)=O)c1 (configuration not stated),
1.3,COc1ccc(OCCCCCN(C)CCc2cc(OC)c(OC)c(OC)c2)c(C2Sc3ccccc3N2C(C)=O)c1 (configuration not stated),
2,COc1ccc(OCCCN(C)CCc2ccc(OC)c(OC)c2OC)c(C2Sc3ccccc3N2C(C)=O)c1 (configuration not stated),
1.4,COc1ccc(OCCCCN2CCC(C(=O)c3ccccc3)CC2)c(C2Sc3ccccc3N2C(C)=O)c1 (configuration not stated),
8.7,COc1ccc(OCCCCN2CCC(C(=O)c3ccc(Cl)cc3)CC2)c(C2Sc3ccccc3N2C(C)=O)c1 (configuration not stated),
2.3,COc1cc(CCN2CCN(CCCCOc3ccc(Cl)cc3C3Sc4ccccc4N3C(C)=O)CC2)cc(OC)c1OC (configuration not stated),
4,CN(CCCOc1ccccc1C1Sc2ccccc2N1C=O)C1CCCCC1 (configuration not stated),
6.2,CC(=O)N1c2ccccc2SC1c1cc([N+](=O)[O-])ccc1OCCCN(C)C (configuration not stated),
0.34,COc1ccc(OCCCCN(C)CCc2ccc(OC)c(OC)c2OC)c(C2Sc3ccccc3N2C(C)=O)c1 (configuration not stated),
1.2,CCC(=O)N1c2ccccc2SC1c1cc(OC)ccc1OCCCCN1CCN(CCc2cc(OC)c(OC)c(OC)c2)CC1 (configuration not stated),
4.2,COc1ccc(OCCCN(C)C2CCCCC2)c(C2Sc3ccccc3N2C(C)=O)c1 (configuration not stated),
4.8,CC(=O)N1c2ccccc2SC1c1cc([N+](=O)[O-])ccc1OCCCCN1CCC(C(=O)c2ccccc2)CC1 (configuration not stated),
8,COc1ccc(OCCCCCN(C)CCc2ccc(OC)c(OC)c2OC)c(C2Sc3ccccc3N2C(C)=O)c1 (configuration not stated),
17,COc1ccc(OCCCCCN2CCC(C(=O)c3ccccc3)CC2)c(C2Sc3ccccc3N2C(C)=O)c1 (configuration not stated),

# Further lines, the compound ahead of its results:
Structure (SMILES),IC50 [1] [µM],other results
COc1ccc(OCCCCCN2CCN(CCc3ccc(OC)c(OC)c3)CC2)c(C2Sc3ccccc3N2C(C)=O)c1 (configuration not stated),0.82,
CC(=O)N1CCSC1c1ccc(OCCN(C)C)cc1 (configuration not stated),> 100,
CC(=O)N1CCSC1c1ccccc1OCCN(C)C (configuration not stated),> 100,
CC(=O)N1c2ccccc2SC1c1ccccc1OCCN(C)C (configuration not stated),17,
COc1ccc(OCCCCN(C)CCCc2ccc(OC)c(OC)c2OC)c(C2Sc3ccccc3N2C(C)=O)c1 (configuration not stated),1.2,
CC(=O)N1c2ccccc2SC1c1cc([N+](=O)[O-])ccc1OCCCCN(C)C1CCCCC1 (configuration not stated),5.4,
CC(=O)N1c2ccccc2SC1c1ccccc1OCCCN(C)C (configuration not stated),10,
COc1ccc(OCCCCN2CCC(C(=O)c3ccc(F)cc3)CC2)c(C2Sc3ccccc3N2C=O)c1 (configuration not stated),4.8,
CC(=O)N1c2ccccc2SC1c1cccc(OCCCN(C)C)c1 (configuration not stated),11,
CCC(=O)N1c2ccccc2SC1c1cc(OC)ccc1OCCCCCN(C)C1CCCCC1 (configuration not stated),7,
COc1ccc(OCCCCN2CCN(CCc3cc(OC)c(OC)c(OC)c3)CC2)c(C2Sc3ccccc3N2C(C)=O)c1 (configuration not stated),0.47,
CC(=O)N1CCSC1c1cc([N+](=O)[O-])ccc1OCCCN(C)C (configuration not stated),4.1,
CCC(=O)N1c2ccccc2SC1c1ccccc1OCCCN(C)C1CCCCC1 (configuration not stated),3.2,
COc1ccc(OCCCCN2CCN(CCc3ccc(OC)c(OC)c3)CC2)c(C2Sc3ccccc3N2C(C)=O)c1 (configuration not stated),0.64,
CC(=O)N1c2ccccc2SC1c1cc(Cl)ccc1OCCCN(C)C (configuration not stated),3.8,
COc1ccc(OCCCCN(C)CCc2cc(OC)c(OC)c(OC)c2)c(C2Sc3ccccc3N2C(C)=O)c1 (configuration not stated),0.13,Decrease of SBP [2]: 87.5 mmHg; ED50 [3]: 12 mg/kg; Decrease of SBP [4]: 48.3 mmHg; EC10 [5]: 0.2 µM
COc1ccc(OCCCCN(C)CC(C)c2ccc(OC)c(OC)c2)c(C2Sc3ccccc3N2C(C)=O)c1 (configuration not stated),1.6,
COc1ccc(OCCCCN2CCC(C(=O)c3ccc(F)cc3)CC2)c(C2Sc3ccccc3N2C(C)=O)c1 (configuration not stated),1.6,
CC(=O)N1c2ccccc2SC1c1cc(Cl)ccc1OCCCCN1CCC(C(=O)c2ccccc2)CC1 (configuration not stated),13,
COc1ccc(OCCCN(C)CCc2cc(OC)c(OC)c(OC)c2)c(C2Sc3ccccc3N2C(C)=O)c1 (configuration not stated),0.78,

Structure (SMILES),IC50 [1] [µM],other results
COc1ccc(OCCCCN(C)C2CCCCC2)c(C2Sc3ccccc3N2C(C)=O)c1 (configuration not stated),4,
COc1ccc(OCCCCN)c(C2Sc3ccccc3N2C(C)=O)c1 (configuration not stated),> 100,
CC(=O)N1c2ccccc2SC1c1ccc(OCCN(C)C)cc1 (configuration not stated),36,
CCC(=O)N1c2ccccc2SC1c1cc(OC)ccc1OCCCCN1CCC(C(=O)c2ccccc2)CC1 (configuration not stated),10,
CC(=O)N1c2ccccc2SC1c1ccccc1OCCCN(C)C1CCCCC1 (configuration not stated),1.7,
COc1ccc(OCCCCCCN2CCN(CCc3ccc(OC)c(OC)c3)CC2)c(C2Sc3ccccc3N2C(C)=O)c1 (configuration not stated),11,
COc1ccc(OCCCN(C)CCc2ccc(OC)c(OC)c2)c(C2Sc3ccccc3N2C(C)=O)c1 (configuration not stated),0.78,
COc1ccc(OCCCCN2CCC(C(=O)c3ccccc3)CC2)c(C2SCCN2C(C)=O)c1 (configuration not stated),410,
COc1ccc(OCCCCNCCc2cc(OC)c(OC)c(OC)c2)c(C2Sc3ccccc3N2C(C)=O)c1 (configuration not stated),6.5,
COc1ccc(OCCCCCN(C)C2CCCCC2)c(C2Sc3ccccc3N2C=O)c1 (configuration not stated),2.7,
CCN(CCCCOc1ccc(OC)cc1C1Sc2ccccc2N1C(C)=O)CCc1cc(OC)c(OC)c(OC)c1 (configuration not stated),1,
COc1ccc(OCCCCCN(C)C2CCCCC2)c(C2Sc3ccccc3N2C(C)=O)c1 (configuration not stated),1.2,
COc1ccc(OCCCCN(CCc2cc(OC)c(OC)c(OC)c2)C2CC2)c(C2Sc3ccccc3N2C(C)=O)c1 (configuration not stated),1.2,
COc1ccc(OCCCCN(CCc2cc(OC)c(OC)c(OC)c2)C(C)C)c(C2Sc3ccccc3N2C(C)=O)c1 (configuration not stated),0.13,
COc1ccc(OCCCN2CCN(CCc3ccc(OC)c(OC)c3)CC2)c(C2Sc3ccccc3N2C(C)=O)c1 (configuration not stated),3,
COc1ccc([C@@H]2Sc3ccccc3N(CCN(C)C)C(=O)[C@@H]2OC(C)=O)cc1 [DILTIAZEM],0.17,EC30 [6]: 440 nM; Ratio [7]: 6.5; Decrease of SBP [2]: 44.2 mmHg; ED50 [3]: > 30 mg/kg; Decrease of SBP [4]: 22.5 mmHg; EC10 [5]: 2.6 µM
COC(=O)C1=C(C)NC(C)=C(C(=O)OCCN(C)Cc2ccccc2)C1c1cccc([N+](=O)[O-])c1 (configuration not stated) [NICARDIPINE],,ED50 [3]: > 30 mg/kg
COC(=O)C1=C(C)NC(C)=C(C(=O)OC)C1c1ccccc1[N+](=O)[O-] [NIFEDIPINE],,ED50 [3]: > 30 mg/kg
Clc1ccccc1CN1CCc2sccc2C1 [TICLOPIDINE],,ED50 [3]: 260 mg/kg
COc1ccc(CCN(C)CCCC(C#N)(c2ccc(OC)c(OC)c2)C(C)C)cc1OC (configuration not stated) [VERAPAMIL],0.1,Decrease of SBP [8]: 24.2 mmHg; ED50 [3]: > 30 mg/kg; Decrease of SBP [4]: 83.3 mmHg

# Source: ChEMBL document CHEMBL1124109, “Novel calcium antagonists. Synthesis and structure-activity relationship studies of benzothiazoline derivatives” (J Med Chem, 1988)
